According to ChEMBL document CHEMBL3751694, “1-Piperazinylphthalazines as potential VEGFR-2 inhibitors and anticancer agents: Synthesis and in vitro biological evaluation” (Eur J Med Chem, 2016):

test system: MCF7; assay: Growth inhibition of human MCF7 cells at 10 uM after 48 hrs by SRB method; assay type: functional; details: MCF7, 48 h, read-out: GI
Summary of the method: (§1)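 NCI 56-line primary screen at a single 10^-5 M concentration. Cells grown in RPMI 1640 with 5% FBS and 2 mM L-glutamine, plated at 5000–40,000 cells/well, then preincubated for 24 h. Exposure was 48 h at 37 °C and 5% CO2. Adherent cells were fixed with cold TCA at 10% final, suspension cells at 16%. Staining used 0.4% SRB, read at 515 nm. Results are % growth inhibition relative to control.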

SMILES	inhibition of growth at 10 µM [%]
O=C(CN1CCN(c2nnc(-c3ccccc3)c3ccccc23)CC1)Nc1cccc(C(F)(F)F)c1	41
N#Cc1ccc(NC(=O)CN2CCN(c3nnc(-c4ccccc4)c4ccccc34)CC2)cc1	30

test system: CCRF-CEM; assay: Growth inhibition of human CCRF-CEM cells at 10 uM after 48 hrs by SRB method; assay type: functional; details: read-out: GI; summary of the method: as §1

SMILES	inhibition of growth at 10 µM [%]
O=C(CN1CCN(c2nnc(-c3ccccc3)c3ccccc23)CC1)Nc1cccc(C(F)(F)F)c1	31

test system: not listed separately; assay: Growth inhibition of human UO31 cells at 10 uM after 48 hrs by SRB method; assay type: functional; details: UO-31, 48 h, read-out: GI
Summary of the method: (§2)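 NCI 56-line screen, single-dose primary assay at 10^-5 M. Cells grown in RPMI 1640 with 5% FBS and 2 mM L-glutamine, plated at 5000–40,000 cells/well and held 24 h at 37 °C, 5% CO2 before drug addition. Compound was given from DMSO stock, exposure 48 h, then TCA fixation and SRB staining with absorbance at 515 nm. % growth is taken relative to time-zero and untreated controls.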

SMILES	inhibition of growth at 10 µM [%]
N#Cc1ccc(NC(=O)CN2CCN(c3nnc(-c4ccccc4)c4ccccc34)CC2)cc1	49

test system: not listed separately; assay: Growth inhibition of human HL-60(TB) cells at 10 uM after 48 hrs by SRB method; assay type: functional; details: HL-60, 48 h, read-out: GI
Summary of the method: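 NCI single-dose primary screen at 10^-5 M, 48 h exposure. Cells grown in RPMI 1640 with 5% FBS and 2 mM L-glutamine. Suspension cells fixed in situ with TCA (final 16%), stained with SRB, absorbance read at 515 nm. Percent growth inhibition calculated against time-zero and untreated control plates.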

SMILES	inhibition of growth at 10 µM [%]
N#Cc1ccc(NC(=O)CN2CCN(c3nnc(-c4ccccc4)c4ccccc34)CC2)cc1	30

test system: not listed separately; assay: Growth inhibition of human PC3 cells at 10 uM after 48 hrs by SRB method; assay type: functional; details: PC-3, 48 h, read-out: GI; summary of the method: as §1

SMILES	inhibition of growth at 10 µM [%]
O=C(CN1CCN(c2nnc(-c3ccccc3)c3ccccc23)CC1)Nc1cccc(C(F)(F)F)c1	40

test system: not listed separately; assay: Growth inhibition of human COLO205 cells at 10 uM after 48 hrs by SRB method; assay type: functional; details: COLO 205, 48 h, read-out: GI; summary of the method: as §1

SMILES	inhibition of growth at 10 µM [%]
N#Cc1ccc(NC(=O)CN2CCN(c3nnc(-c4ccccc4)c4ccccc34)CC2)cc1	32

test system: MDA-MB-468; assay: Growth inhibition of human MDA-MB-468 cells at 10 uM after 48 hrs by SRB method; assay type: functional; details: MDA-MB-468, 48 h, read-out: GI; summary of the method: as §1

SMILES	inhibition of growth at 10 µM [%]
O=C(CN1CCN(c2nnc(-c3ccccc3)c3ccccc23)CC1)Nc1cccc(C(F)(F)F)c1	60
N#Cc1ccc(NC(=O)CN2CCN(c3nnc(-c4ccccc4)c4ccccc34)CC2)cc1	50

test system: not listed separately; assay: Growth inhibition of human UACC62 cells at 10 uM after 48 hrs by SRB method; assay type: functional; details: UACC-62, 48 h, read-out: GI; summary of the method: as §2

SMILES	inhibition of growth at 10 µM [%]
O=C(CN1CCN(c2nnc(-c3ccccc3)c3ccccc23)CC1)Nc1cccc(C(F)(F)F)c1	41
N#Cc1ccc(NC(=O)CN2CCN(c3nnc(-c4ccccc4)c4ccccc34)CC2)cc1	32

test system: not listed separately; assay: Growth inhibition of human Caki1 cells at 10 uM after 48 hrs by SRB method; assay type: functional; details: CAKI-1, 48 h, read-out: GI; summary of the method: as §1

SMILES	inhibition of growth at 10 µM [%]
N#Cc1ccc(NC(=O)CN2CCN(c3nnc(-c4ccccc4)c4ccccc34)CC2)cc1	34

test system: SR; assay: Growth inhibition of human SR cells at 10 uM after 48 hrs by SRB method; assay type: functional; details: read-out: GI; summary of the method: as §1

SMILES	inhibition of growth at 10 µM [%]
O=C(CN1CCN(c2nnc(-c3ccccc3)c3ccccc23)CC1)Nc1cccc(C(F)(F)F)c1	55
N#Cc1ccc(NC(=O)CN2CCN(c3nnc(-c4ccccc4)c4ccccc34)CC2)cc1	36

test system: K562; assay: Growth inhibition of human K562 cells at 10 uM after 48 hrs by SRB method; assay type: functional; details: K562, 48 h, read-out: GI; summary of the method: as §1

SMILES	inhibition of growth at 10 µM [%]
O=C(CN1CCN(c2nnc(-c3ccccc3)c3ccccc23)CC1)Nc1cccc(C(F)(F)F)c1	38
N#Cc1ccc(NC(=O)CN2CCN(c3nnc(-c4ccccc4)c4ccccc34)CC2)cc1	34

test system: A498; assay: Growth inhibition of human A498 cells at 10 uM after 48 hrs by SRB method; assay type: functional; details: A498, 48 h, read-out: GI; summary of the method: as §1

SMILES	inhibition of growth at 10 µM [%]
O=C(CN1CCN(c2nnc(-c3ccccc3)c3ccccc23)CC1)Nc1cccc(C(F)(F)F)c1	32
N#Cc1ccc(NC(=O)CN2CCN(c3nnc(-c4ccccc4)c4ccccc34)CC2)cc1	44

test system: T47D; assay: Growth inhibition of human T47D cells at 10 uM after 48 hrs by SRB method; assay type: functional; details: read-out: GI; summary of the method: as §2

SMILES	inhibition of growth at 10 µM [%]
O=C(CN1CCN(c2nnc(-c3ccccc3)c3ccccc23)CC1)Nc1cccc(C(F)(F)F)c1	59
N#Cc1ccc(NC(=O)CN2CCN(c3nnc(-c4ccccc4)c4ccccc34)CC2)cc1	64

test system: NCI-H522; assay: Growth inhibition of human NCI-H522 cells at 10 uM after 48 hrs by SRB method; assay type: functional; details: NCI-H522, 48 h, read-out: GI; summary of the method: as §1

SMILES	inhibition of growth at 10 µM [%]
O=C(CN1CCN(c2nnc(-c3ccccc3)c3ccccc23)CC1)Nc1cccc(C(F)(F)F)c1	53
N#Cc1ccc(NC(=O)CN2CCN(c3nnc(-c4ccccc4)c4ccccc34)CC2)cc1	37

test system: not listed separately; assay: Growth inhibition of human […] cells at 10 uM after 48 hrs by SRB method; assay type: functional; details: read-out: GI; summary of the method: as §1

SMILES	inhibition of growth at 10 µM [%]
O=C(CN1CCN(c2nnc(-c3ccccc3)c3ccccc23)CC1)Nc1cccc(C(F)(F)F)c1	46
N#Cc1ccc(NC(=O)CN2CCN(c3nnc(-c4ccccc4)c4ccccc34)CC2)cc1	39

test system: not listed separately; assay: Growth inhibition of human MOLT4 cells at 10 uM after 48 hrs by SRB method; assay type: functional; details: MOLT-4, 48 h, read-out: GI; summary of the method: as §1

SMILES	inhibition of growth at 10 µM [%]
O=C(CN1CCN(c2nnc(-c3ccccc3)c3ccccc23)CC1)Nc1cccc(C(F)(F)F)c1	52
N#Cc1ccc(NC(=O)CN2CCN(c3nnc(-c4ccccc4)c4ccccc34)CC2)cc1	43

test system: SK-MEL-5; assay: Growth inhibition of human SK-MEL-5 cells at 10 uM after 48 hrs by SRB method; assay type: functional; details: SK-MEL-5, 48 h, read-out: GI; summary of the method: as §1

SMILES	inhibition of growth at 10 µM [%]
O=C(CN1CCN(c2nnc(-c3ccccc3)c3ccccc23)CC1)Nc1cccc(C(F)(F)F)c1	41
N#Cc1ccc(NC(=O)CN2CCN(c3nnc(-c4ccccc4)c4ccccc34)CC2)cc1	47

test system: A549; assay: Growth inhibition of human A549 cells at 10 uM after 48 hrs by SRB method; assay type: functional; details: A549, 48 h, read-out: GI; summary of the method: as §1

SMILES	inhibition of growth at 10 µM [%]
O=C(CN1CCN(c2nnc(-c3ccccc3)c3ccccc23)CC1)Nc1cccc(C(F)(F)F)c1	34

test system: not listed separately; assay: Growth inhibition of human HOP92 cells at 10 uM after 48 hrs by SRB method; assay type: functional; details: HOP-92, 48 h, read-out: GI; summary of the method: as §1

SMILES	inhibition of growth at 10 µM [%]
N#Cc1ccc(NC(=O)CN2CCN(c3nnc(-c4ccccc4)c4ccccc34)CC2)cc1	40

test system: not listed separately; assay: Growth inhibition of human UACC257 cells at 10 uM after 48 hrs by SRB method; assay type: functional; details: UACC-257, 48 h, read-out: GI; summary of the method: as §2

SMILES	inhibition of growth at 10 µM [%]
N#Cc1ccc(NC(=O)CN2CCN(c3nnc(-c4ccccc4)c4ccccc34)CC2)cc1	30
